# Assay results from different studies.
# Compare with care: the assays were run in different laboratories. pKi: −log10 of the molar value.
# Observed: enzyme activity
# CYP2C8: Cytochrome P450 2C8 (CYP2C8, Homo sapiens, UniProt P10632)
# CYP2C9: Cytochrome P450 2C9 (CYP2C9, Homo sapiens, UniProt P11712)
SMILES,target,test,system,setting,endpoint,result
CON=C(N)c1ccc(-c2ccc(-c3ccc(C(N)=NOC)cc3)o2)cc1,CYP2C8,substrate,,,Km,2.6 µM
CCN(Cc1cnc2nc(N)nc(N)c2n1)c1ccc(C(=O)N2CCC(C(=O)OC)CC2)cc1,CYP2C9,"inhibitor, luciferase",,10 µM,inhibition,-2.93%
CCc1nc2c(C)cc(N3CCN(CC(=O)N4CC(O)C4)CC3)cn2c1N(C)c1nc(-c2ccc(F)cc2)c(C#N)s1,CYP2C8,inhibitor,,,kinact,0.000588 s⁻¹
Nc1nc(N)c2nc(C(=O)NCc3cccc(C(F)(F)F)c3)cnc2n1,CYP2C9,"inhibitor, luciferase",,10 µM,inhibition,-17.1%
O=C(Nc1c2c(cc3c1CCC3)CCC2)NS(=O)(=O)/C=C/c1nccs1,CYP2C8,inhibitor,"human, liver microsomes","2 µM, pH 7.4",inhibition,59.1%
Cc1nc2c([nH]1)c(=O)n(C)c(=O)n2Cc1ccco1,CYP2C9,inhibitor,"human, liver microsomes",40 µM,inhibition,7%
CCc1cc(/C(C)=N/OCc2ccc(C3CCCCC3)c(C(F)(F)F)c2)ccc1CN1CC(C(=O)O)C1,CYP2C8,inhibitor,"human, liver microsomes","200 µM, 20 min",inhibition,17%
CC1(CO)C(O[C@@H]2O[C@H](C(=O)O)[C@@H](O)[C@H](O)[C@H]2O)CC[C@@]2(C)C1CC[C@]1(C)C2CC=C2[C@H]3CC(C)(C)[C@H](O)[C@@H](O)[C@]3(CO)[C@H](O)C[C@]21C (stereo partly drawn),CYP2C8,"inhibitor, mass spectrometry","human, liver microsomes",,IC50,> 90 µg/mL
Cc1cccc(F)c1N1CCC(N2Cc3cn(CC(C)(F)F)nc3N(Cc3ccccc3C(F)(F)F)C2=O)CC1,CYP2C8,inhibitor,"human, liver microsomes",,pKi,5.15
